Experimental data as given in ChEMBL document CHEMBL1240471, “Synthesis and anticancer activity of chromone-based analogs of lavendustin A” (Eur J Med Chem, 2010).
In brackets after ≈: the same amount, converted by molar mass.

How the values were obtained:
Type in all cases: functional, cell-based
SK-MEL-2 = experiment: Growth inhibition of human SK-MEL-2 cells after 72 hrs by SRB assay; settings: SK-MEL-2, 72 h
Method in brief: (§1)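 Cells were seeded at 5 × 10³ cells/well in 96-well plates. Various sample concentrations were added in triplicate, and plates were incubated for 72 h at 37 °C in 5% CO₂. Optical density was read at 520 nm. GI₅₀ was taken as the concentration inhibiting cell growth by 50%.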

A-431 = experiment: Growth inhibition of human A431 cells after 72 hrs by SRB assay; settings: A-431, 72 h; method in brief: as §1
A549 = experiment: Growth inhibition of human A549 cells after 72 hrs by SRB assay; settings: A549, 72 h
Method in brief: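 A-549 cells were seeded at 2 × 10³ cells/well. Various sample concentrations were tested in triplicate over 72 h at 37 °C under 5% CO₂. Absorbance was read at 520 nm. GI₅₀ was assigned as the concentration giving 50% growth inhibition.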

KB = experiment: Growth inhibition of human KB cells after 72 hrs by SRB assay; method in brief: as §1
SK-OV-3 = experiment: Growth inhibition of human SKOV3 cells after 72 hrs by SRB assay; settings: SK-OV-3, 72 h
HCT-15 = experiment: Growth inhibition of human HCT15 cells after 72 hrs by SRB assay; settings: HCT-15, 72 h; method in brief: as §1

SMILES	IC50 (SK-MEL-2) [µg/mL]	IC50 (A-431) [µg/mL]	IC50 (A549) [µg/mL]	IC50 (KB) [µg/mL]	IC50 (SK-OV-3) [µg/mL]	IC50 (HCT-15) [µg/mL]
COc1ccc(CCN(Cc2ccccc2)Cc2c(O)ccc3c(=O)cc(C)oc23)cc1OC	21.9 (≈ 47.6 µM)	> 100	26.1 (≈ 56.8 µM)	24.3 (≈ 53 µM)	41.7 (≈ 90.7 µM)	31.5 (≈ 68.5 µM)
Cc1cc(=O)c2ccc(O)c(CN(CCc3ccccc3)Cc3ccc([N+](=O)[O-])cc3)c2o1	74.1 (≈ 167 µM)	61 (≈ 137 µM)	9.92 (≈ 22.3 µM)	10.8 (≈ 24.4 µM)	> 100	7.68 (≈ 17.3 µM)
Cc1cc(=O)c2ccc(O)c(CN(Cc3ccccc3)Cc3ccccc3)c2o1	17.8 (≈ 46.1 µM)	19.5 (≈ 50.6 µM)	11.9 (≈ 30.9 µM)	15.1 (≈ 39.2 µM)	19 (≈ 49.2 µM)	11.3 (≈ 29.4 µM)
COc1ccc(CCN(Cc2ccccc2)Cc2c(O)ccc3c(=O)cc(C)oc23)cc1	19.9 (≈ 46.4 µM)	25.2 (≈ 58.7 µM)	16.6 (≈ 38.7 µM)	16.1 (≈ 37.4 µM)	65 (≈ 151 µM)	15.8 (≈ 36.8 µM)
COc1ccc(CN(Cc2ccc([N+](=O)[O-])cc2)Cc2c(O)ccc3c(=O)cc(C)oc23)cc1	> 100	> 100	24.5 (≈ 53.1 µM)	24.4 (≈ 53 µM)	> 100	28.6 (≈ 62.1 µM)
COc1ccc(CN(Cc2ccc(OC)cc2)Cc2c(O)ccc3c(=O)cc(C)oc23)cc1	31.6 (≈ 71 µM)	38.9 (≈ 87.3 µM)	62.5 (≈ 140 µM)	17.8 (≈ 39.9 µM)	> 100	53.7 (≈ 121 µM)
COc1ccc(CN(Cc2ccc3ccccc3c2)Cc2c(O)ccc3c(=O)cc(C)oc23)cc1	> 100	16.4 (≈ 35.2 µM)	6.01 (≈ 12.9 µM)	17.6 (≈ 37.8 µM)	> 100	6.89 (≈ 14.8 µM)
COc1ccc(CN(CCc2ccccc2)Cc2c(O)ccc3c(=O)cc(/C=C/c4ccccc4)oc23)cc1	> 100	–	17.9 (≈ 34.6 µM)	35 (≈ 67.6 µM)	–	49.4 (≈ 95.4 µM)
Cc1cc(=O)c2ccc(O)c(CN(CCc3ccccc3)Cc3ccccc3)c2o1	17.4 (≈ 43.5 µM)	18.5 (≈ 46.3 µM)	12.3 (≈ 30.9 µM)	14.5 (≈ 36.3 µM)	21.6 (≈ 54 µM)	11.7 (≈ 29.3 µM)
CCN(Cc1ccc(OC)cc1)Cc1c(O)ccc2c(=O)cc(C)oc12	60.3 (≈ 171 µM)	41.9 (≈ 119 µM)	38.7 (≈ 110 µM)	47.4 (≈ 134 µM)	57.5 (≈ 163 µM)	22.4 (≈ 63.5 µM)
CCN(CCc1ccccc1)Cc1c(O)ccc2c(=O)cc(C)oc12	57.5 (≈ 171 µM)	> 100	32.7 (≈ 96.8 µM)	32.6 (≈ 96.6 µM)	> 100	43.2 (≈ 128 µM)
COc1ccc(CN(Cc2ccccc2)Cc2c(O)ccc3c(=O)cc(C)oc23)cc1	78.6 (≈ 189 µM)	44.7 (≈ 108 µM)	14.1 (≈ 34 µM)	42.7 (≈ 103 µM)	24.5 (≈ 59.1 µM)	10.7 (≈ 25.8 µM)
